ChEMBL document CHEMBL2086375 (Bioorg Med Chem, 2012)

How the values were obtained:
[1] = Prodrug activation in simulated intestinal fluid at 0.01 mg/mL after 60 mins by LC/MS analysis; conditions: simulated gi fluid, 1 h
Method in brief: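 Compound at 0.01 mg/mL in simulated intestinal fluid, mixed and held at 37 °C for 60 min. Samples were injected consecutively onto a C18 reverse-phase HPLC column for analysis. Results are percent disappearance of prodrug.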

Liver = assay: Prodrug activation in mouse liver microsomes at 1 uM incubated for 10 mins prior to NADPH addition measured after 30 mins by LC/MS/MS analysis; design: species or system Microsome; conditions: 0.5 h
Method in brief: (§1)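 Liver microsomes were pre-warmed with compound at 37 °C for 10 min, and the reaction was started with NADPH at 1 mM final. A parallel incubation without NADPH served as control. After 30 min at 37 °C, samples were quenched with acetonitrile containing 0.1% formic acid and internal standard, then centrifuged. Supernatant was diluted fivefold and read by LC/MS/MS (SRM, positive ESI). Results are percent of control remaining.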

Liver microsomes [2] = assay: Prodrug activation in human liver microsomes at 1 uM incubated for 10 mins prior to NADPH addition measured after 30 mins by LC/MS/MS analysis; design: species or system Microsome; conditions: 0.5 h; method in brief: as §1
Liver microsomes [3] = assay: Metabolic stability in human liver microsomes assessed as low CYP1A2 activity-mediated metabolism measured as compound remaining at 1 uM incubated for 10 mins prior to NADPH addition measured after 30 mins by LC/MS/MS analysis relative to control; conditions: 0.5 h
[4] = Half life in simulated gastric fluid at 1 mg/mL; format: physicochemical
Liver microsomes [5] = assay: Metabolic stability in human liver microsomes assessed as high CYP1A2 activity-mediated metabolism measured as compound remaining at 1 uM incubated for 10 mins prior to NADPH addition measured after 30 mins by LC/MS/MS analysis relative to control; conditions: 0.5 h
Liver microsomes [6] = conditions: human, 0.5 h, 1 µM
Liver microsomes [7] = assay: Half life in human liver microsomes at 1 uM; format: ADME, Microsome
Liver microsomes [8] = assay: Metabolic stability in human liver microsomes assessed as low CYP1A2 activity-mediated metabolism measured as compound remaining at 1 uM after 30 mins by LC/MS/MS analysis relative to control; conditions: 0.5 h
[9] = Half life in human plasma at 1 uM; format: ADME, cell-free
[10] = Half life in simulated intestinal fluid at 1 mg/mL; format: physicochemical; conditions: simulated gi fluid
Liver microsomes [11] = assay: Drug metabolism in human liver microsomes assessed as high CYP1A2 activity-mediated N-hydroxyriluzole formation at 1 uM incubated for 10 mins prior to NADPH addition measured after 30 mins by LC/MS/MS analysis; format: ADME, Microsome; conditions: 0.5 h

Structure (SMILES) | Drug metabolism [1] [%] | Drug metabolism (Liver) [%] | Drug metabolism (Liver microsomes [2]) [%] | also measured
C[C@H](N)C(=O)Nc1nc2ccc(OC(F)(F)F)cc2s1 | 50 | 1 | 0 | –
C[C@@H](N)C(=O)Nc1nc2ccc(OC(F)(F)F)cc2s1 | 50 | 10 | 4 | –
CC(C)[C@H](N)C(=O)Nc1nc2ccc(OC(F)(F)F)cc2s1 | 40 | 40 | 6 | –
N[C@@H](Cc1ccccc1)C(=O)Nc1nc2ccc(OC(F)(F)F)cc2s1 | – | 2 | 0 | –
N[C@H](Cc1ccccc1)C(=O)Nc1nc2ccc(OC(F)(F)F)cc2s1 | 0 | 12 | 18 | –
N[C@@H](COCc1ccccc1)C(=O)Nc1nc2ccc(OC(F)(F)F)cc2s1 | 0 | 0 | 15 | Stability (Liver microsomes [3]): 78%; half-life at 1 mg/mL [4]: > 1 h; Stability (Liver microsomes [5]): 70%; Stability (Liver microsomes [6]): 77%; t1/2 (Liver microsomes [7]): > 1 h; Stability (Liver microsomes [8]): 76%; half-life at 1 µM [9]: 5 h; t1/2 [10]: 1.63 h
N[C@H](COCc1ccccc1)C(=O)Nc1nc2ccc(OC(F)(F)F)cc2s1 | – | 24 | 0 | –
COC(=O)Nc1nc2ccc(OC(F)(F)F)cc2s1 | 0 | 10 | 0 | –
CCOC(=O)Nc1nc2ccc(OC(F)(F)F)cc2s1 | 0 | 8 | 7 | –
CCCOC(=O)Nc1nc2ccc(OC(F)(F)F)cc2s1 | 0 | 15 | 34 | –
CCCCOC(=O)Nc1nc2ccc(OC(F)(F)F)cc2s1 | 0 | 53 | 13 | –
CCC(C)OC(=O)Nc1nc2ccc(OC(F)(F)F)cc2s1 (centres undefined) | 0 | 23 | 14 | –
CN(C)CCOC(=O)Nc1nc2ccc(OC(F)(F)F)cc2s1 | 0 | 13 | 10 | –
CN(C)CCCOC(=O)Nc1nc2ccc(OC(F)(F)F)cc2s1 | 0 | 71 | 0 | –
O=C(Cc1ccccc1[N+](=O)[O-])Nc1nc2ccc(OC(F)(F)F)cc2s1 | 0 | 59 | 22 | –
Nc1nc2ccc(OC(F)(F)F)cc2s1 [RILUZOLE] | – | – | – | Drug metabolism (Liver microsomes [11]): Active

Further lines, with some results ahead:

Drug metabolism [1] [%] | Drug metabolism (Liver) [%] | Drug metabolism (Liver microsomes [2]) [%] | Structure (SMILES) | also measured
0 | 70 | 0 | O=C(O)CCC(=O)Nc1nc2ccc(OC(F)(F)F)cc2s1 | –
0 | 77 | 34 | COC(=O)CCC(=O)Nc1nc2ccc(OC(F)(F)F)cc2s1 | –
0 | 0 | 21 | CC(C)(C)OC(=O)CCC(=O)Nc1nc2ccc(OC(F)(F)F)cc2s1 | –
10 | 0 | 4 | O=C(CCC(=O)Nc1nc2ccc(OC(F)(F)F)cc2s1)NCc1cccnc1 | –
60 | – | – | O=C(CCC(=O)Nc1nc2ccc(OC(F)(F)F)cc2s1)NCCN1CCOCC1 | –
0 | 66 | 19 | NCCCC(=O)Nc1nc2ccc(OC(F)(F)F)cc2s1 | –
50 | – | – | NCC1(CC(=O)Nc2nc3ccc(OC(F)(F)F)cc3s2)CCCCC1 | –
